Laboratory results taken from PubChem BioAssay.
The source made the active and inactive calls.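 Rule for the calls, unless noted: active = compounds giving at least 50% inhibition in the cell-based MKP-3 phosphatase rescue imaging test; inactive = the rest.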

What was measured:
[1] = inhibitors of TNFa-induced NFkB p65 translocation, primary screen, imaging, HUVEC, MLSMR starter and 10KST1 sets (AID 438;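 active = inhibition above 20% together with a positive visual image hit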;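 note: compound added about 3h40 before a 20 min TNFalpha stimulation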;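 for inhibition: signal is the nuclear over cytoplasmic p65 intensity ratio per well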); settings: HUVEC TNFa-induced p65 nuclear translocation; cell count: measured here: nuclei count (cytotoxicity indicator), at 2.08 µM; inhibition: at 2 µM, stronger effect = higher value, 0% TNFa-plus-vehicle, 100% no-TNFa wells
[2] = inhibitors of E-selectin induction by TNFa, primary screen, imaging, HUVEC, immunofluorescence, MLSMR starter and 10KST1 sets (AID 487;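 active = visually confirmed hit in the image check and inhibition above 20%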;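 for inhibition: signal is fraction of cell area covered by stained E-selectin grains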;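 for nuclei count: 100% = median nuclei count of all wells on the same plate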); settings: HUVEC TNFalpha-induced E-selectin immunofluorescence imaging, at 2 µM; inhibition: stronger effect = higher value; nuclei count: measured here: cell number, toxicity
[3] = DUSP6 inhibitors restoring Erk phosphorylation by chemical complementation, primary imaging in DUSP6-transfected HeLa (AID 609); settings: HeLa MKP-3 transfected, phospho-Erk imaging KS statistic, at 10 µM, cells stimulated with TPA for 15 min;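 for inhibition: phospho-Erk level distribution per well compared with pooled transfected vehicle control wells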
[4] = target: Dual specificity protein phosphatase 6 (Homo sapiens) (UniProt Q16828); assay: as above; settings: HeLa MKP-3 transfected, phospho-Erk imaging KS statistic; at 10 µM; stronger effect = higher value; cells stimulated with TPA for 15 min
[5] = target: Voltage-gated potassium channel subunit beta-2 (Rattus norvegicus) (UniProt P62483); assay: KvBeta enzyme negative modulators, primary screen, biochemical, NADPH fluorescence (AID 622;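 active = fluorescence slope higher than the sample average by over 3 SD, cut at about -0.22 in these data, passing the limit was not always enough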;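 note: slope of raw intensity against log time taken from 70 to 1610 s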); settings: recombinant KvBeta, 4-cyanobenzaldehyde reduction, at 10 µM, stronger effect = higher value
[6] = target: Voltage-gated potassium channel subunit beta-2 (Rattus norvegicus) (UniProt P62483); assay: KvBeta positive modulators, primary screen, biochemical, NADPH fluorescence (AID 623;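 active = NADPH fluorescence slope more negative than the mean of all samples by about 3 SD, 99.7% confidence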;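 note: fluorescence intensity change per second fitted from 20 to 320 s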); settings: Recombinant KvBeta, NADPH fluorescence decrease slope, 10 min; at 10 µM; stronger effect = lower value
[7] = target: Alpha-2C adrenergic receptor (Homo sapiens) (UniProt P18825); assay: modulators of alpha2C/GIRK thallium flux, primary screen, cell-based, HEK293 alpha2C/GIRK1/2 (AID 624;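 active = fluorescence slope after compound addition differing from the mean of all screened samples at 99.7% confidence, in either direction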;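 note: slope of fluorescence ratio to pre-addition baseline per second over 15 to 24 s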); settings: thallium flux BTC fluorescence, at 10 µM, actives lie on both sides
[8] = inhibitors of larval lipid processing in zebrafish, primary screen, whole organism, PED6 fluorescence, gall bladder and intestine (AID 686;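 active = a full or partial loss of lipid-probe fluorescence in the fish gall bladder, intestine or both, judged by eye; inactive = no fluorescence loss, or compound toxic to the fish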;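 note: larvae 5 to 7 days old with five fish per well; signal comes from phospholipase A2 cleavage of quenched PED6 carried via bile; overnight exposure to compound and PED6 before scoring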); settings: Zebrafish larvae PED6 lipid processing, fluorescence scoring; screened at 20 µM (by protocol)
Method in brief: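 Test system – live zebrafish larvae aged 5-7 days, whole organism · Buffer or medium – E3 fish medium · Reagent – quenched phospholipase substrate PED6, 100 nM final, ingested by larvae · Doses – 20 µM single dose · Incubation – overnight compound and PED6 incubation · Technique – visual fluorescence microscopy scoring of gall bladder, gut · Read-out basis – visual per-well fluorescence inhibition score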

[9] = inhibitors of Chlamydomonas gravitaxis, primary screen, whole organism, Chlamydomonas reinhardtii, WT vs cilia-less mutant, absorbance, 96-well (AID 463189;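 active = inhibition at or above 50% relative to wild type and mutant plate controls; inactive = inhibition below 50%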;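 note: 0% = wild type cc124 cells in DMSO and 100% = ciliumless bld1 mutant cells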); settings: OD600 absorbance, 2 days, at 10 µM, stronger effect = higher value
[10] = measured here: cell density z-score
[11] = measured here: nuclear c-Myc green intensity z-score
[12] = measured here: nuclear pErk red intensity z-score, stronger effect = higher value

Chain of Dual specificity protein phosphatase 6 (Homo sapiens) (Q16828 whole entry, looked up): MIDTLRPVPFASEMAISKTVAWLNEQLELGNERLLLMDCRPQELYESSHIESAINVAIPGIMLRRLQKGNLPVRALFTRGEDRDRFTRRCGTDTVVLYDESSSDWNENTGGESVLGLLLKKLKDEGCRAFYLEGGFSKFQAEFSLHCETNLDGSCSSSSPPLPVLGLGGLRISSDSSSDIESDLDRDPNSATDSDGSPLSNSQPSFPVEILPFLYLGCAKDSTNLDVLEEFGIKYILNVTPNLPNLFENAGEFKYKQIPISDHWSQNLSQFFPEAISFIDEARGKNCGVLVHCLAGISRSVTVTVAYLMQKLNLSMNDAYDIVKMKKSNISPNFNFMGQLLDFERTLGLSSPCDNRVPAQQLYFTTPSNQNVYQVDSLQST
Chain of Voltage-gated potassium channel subunit beta-2 (Rattus norvegicus) (P62483 whole entry, looked up): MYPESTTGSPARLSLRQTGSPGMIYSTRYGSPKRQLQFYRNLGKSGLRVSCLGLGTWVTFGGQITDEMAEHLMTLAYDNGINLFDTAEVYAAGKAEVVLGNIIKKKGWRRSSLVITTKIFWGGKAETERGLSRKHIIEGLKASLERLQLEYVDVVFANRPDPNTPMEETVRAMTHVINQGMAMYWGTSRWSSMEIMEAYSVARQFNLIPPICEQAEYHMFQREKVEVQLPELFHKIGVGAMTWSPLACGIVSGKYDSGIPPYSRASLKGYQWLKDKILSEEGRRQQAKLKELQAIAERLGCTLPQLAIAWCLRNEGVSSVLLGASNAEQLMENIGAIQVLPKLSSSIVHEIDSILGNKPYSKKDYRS
Chain of Alpha-2C adrenergic receptor (Homo sapiens) (P18825 whole entry, looked up): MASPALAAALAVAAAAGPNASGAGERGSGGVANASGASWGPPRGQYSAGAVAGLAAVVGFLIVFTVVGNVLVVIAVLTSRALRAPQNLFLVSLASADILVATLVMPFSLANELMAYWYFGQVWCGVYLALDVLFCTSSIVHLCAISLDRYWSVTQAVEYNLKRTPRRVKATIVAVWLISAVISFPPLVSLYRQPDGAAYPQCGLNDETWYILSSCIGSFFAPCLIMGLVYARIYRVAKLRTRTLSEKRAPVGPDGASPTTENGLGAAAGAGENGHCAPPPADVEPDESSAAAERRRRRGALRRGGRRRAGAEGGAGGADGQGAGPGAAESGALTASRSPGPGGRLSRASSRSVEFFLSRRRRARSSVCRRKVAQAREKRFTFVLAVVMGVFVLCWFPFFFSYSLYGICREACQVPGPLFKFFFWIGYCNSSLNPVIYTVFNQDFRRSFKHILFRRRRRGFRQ

Structure (SMILES)	cell count [1]	inhibition [1]	inhibition [2]	nuclei count [2] [%]	z-score [3, 10]	z-score [3, 11]	z-score [3, 12]	inhibition [4]	fluorescence slope [5]	NADPH fluorescence slope [6]	slope [7]	outcome [8]	inhibition [9]
Cc1cc(C)n(C(=O)CNC(=O)CCc2ccccc2)n1	562	-0.6% (inactive)	62.6% (inactive)	151	1.03	-0.553	-0.0899	-1.75% (inactive)	-0.411 (inactive)	-2.5e-05 (inactive)	0.00565 (inactive)	inactive	-9.43% (inactive)
CCC1(C)Cc2c(sc3nc4n(c(=O)c23)CCS4)CO1 (stereo unspecified)	596	-14.8% (inactive)	-109% (inactive)	182	-1.93	-0.473	1.15	-6.86% (inactive)	-0.336 (inactive)	-1e-05 (inactive)	0.00519 (inactive)	inactive	5.08% (inactive)
Cn1c2ccccc2c2nn(-c3ccccc3)c(=O)cc21	304	-5% (inactive)	-28.5% (inactive)	94.5	-1.04	0.853	-0.375	-8.59% (inactive)	-0.441 (inactive)	-0.000115 (inactive)	0.00467 (inactive)	inactive	-13.4% (inactive)
O=C(NC1(C(F)(F)F)C(=O)Nc2c1c(=O)[nH]c(=O)n2-c1ccccc1)c1cccnc1 (stereo unspecified)	471	1.9% (inactive)	-47.1% (inactive)	106	-0.151	-1.59	0.837	3.5% (inactive)	-0.52 (inactive)	-2.5e-05 (inactive)	0.00618 (inactive)	inactive	32% (inactive)
Brc1ccc(-c2cnc3n2CCCC3)cc1	363	-4.2% (inactive)	-15.9% (inactive)	108	0.187	2.77	-1.27	5.65% (inactive)	-0.46 (inactive)	-0.000301 (inactive)	0.00468 (inactive)	inactive	142% (active)
COCCCNC(=O)c1c(N)n(/N=C/c2cccs2)c2nc3ccccc3nc12	342	-11.1% (inactive)	4.6% (inactive)	125	0.439	-0.623	-0.0865	17.4% (inactive)	-0.266 (inactive)	-5.1e-05 (inactive)	0.00731 (inactive)	inactive	24.1% (inactive)
C=CCNc1sc(C(=O)C2CC2)c(N)c1C#N	669	-24.9% (inactive)	-70.3% (inactive)	173	0.613	-1.22	0.948	19.4% (inactive)	-0.366 (inactive)	-3.3e-05 (inactive)	0.00551 (inactive)	inactive	-5.34% (inactive)
N#CCSc1nc2sc3c(c2c(=O)n1C1CCCCC1)CCCC3	651	-21.9% (inactive)	9.7% (inactive)	167	-0.927	0.708	1.09	3.56% (inactive)	-0.354 (inactive)	-1.5e-05 (inactive)	0.00554 (inactive)	inactive	-20.7% (inactive)
Cc1cc(C)cc(-n2c3nc4ccccc4nc3c3c(=O)n(Cc4ccco4)cnc32)c1	319	-15.5% (inactive)	-94.4% (inactive)	134	0.126	-0.244	-0.872	3.5% (inactive)	-0.396 (inactive)	-0.000101 (inactive)	0.0051 (inactive)	inactive	-2.54% (inactive)
Nc1ccc2oc3ncccc3c(=O)c2c1	518	-0.6% (inactive)	-52.6% (inactive)	172	1.1	-0.546	-0.617	22.3% (inactive)	-0.511 (inactive)	-2.4e-05 (inactive)	0.00436 (inactive)	inactive	-10.9% (inactive)
CC(C)(C)C1=Nn2c(nnc2-c2ccco2)SC1	663	-3.7% (inactive)	-70.4% (inactive)	165	-0.164	0.534	-0.139	-6.06% (inactive)	-0.423 (inactive)	-0.000133 (inactive)	0.00705 (inactive)	inactive	-3.69% (inactive)
CN(C)c1oc(-c2cccs2)nc1C#N	443	-7.1% (inactive)	-173% (inactive)	157	1.44	1.03	-0.732	6.04% (inactive)	-0.052 (inactive)	-1.6e-06 (inactive)	0.00583 (inactive)	inactive	4.07% (inactive)
CSc1nc2sc3c(c2c2nnnn12)CC(C)(C)OC3	661	-6.7% (inactive)	-16.2% (inactive)	187	-1.26	1.03	0.586	-5.89% (inactive)	-0.496 (inactive)	-6.6e-05 (inactive)	0.00446 (inactive)	inactive	16.5% (inactive)
CC(=O)C1(C)OC(N)=C(C#N)C(c2ccccc2)C1(C#N)C#N (stereo unspecified)	511	-7.2% (inactive)	-76.9% (inactive)	155	0.834	-0.296	-1.55	-2.91% (inactive)	-0.377 (inactive)	2.9e-06 (inactive)	0.00393 (inactive)	inactive	23.7% (inactive)
O=S(=O)(c1ccccc1)N1CCC(N2CCCCCC2)CC1	360	-15.1% (inactive)	-30.4% (inactive)	107	-1.31	-0.622	0.193	-8.95% (inactive)	-0.39 (inactive)	2.7e-05 (inactive)	0.00532 (inactive)	inactive	32.5% (inactive)
c1cncc(-c2nnc3sc(C4CCCCC4)nn23)c1	507	-5.5% (inactive)	-138% (inactive)	106	0.167	-0.011	0.328	8.31% (inactive)	-0.442 (inactive)	1.1e-05 (inactive)	0.00837 (inactive)	inactive	91.8% (active)
CC(=O)C1=C(O)C(=O)N(Cc2cccnc2)C1c1ccccc1Cl (stereo unspecified)	645	-3.5% (inactive)	-41.7% (inactive)	140	1.32	-1.67	-1.62	31.1% (inactive)	-0.49 (inactive)	-0.000254 (inactive)	0.00582 (inactive)	inactive	10.6% (inactive)
C=CCOc1nc2c(c(=O)n(C)c(=O)n2C)n1Cc1ccc(Cl)cc1Cl	555	1.8% (inactive)	-31.1% (inactive)	103	-0.56	-0.295	0.979	-6.48% (inactive)	-0.591 (inactive)	-4.9e-05 (inactive)	0.00522 (inactive)	inactive	4.68% (inactive)
Cc1ccc2[nH]c3c(N4CCCCCC4)ncnc3c2c1	377	-11.4% (inactive)	-85.7% (inactive)	159	1.13	-0.284	-0.123	-3.5% (inactive)	-0.44 (inactive)	-0.000151 (inactive)	0.00355 (inactive)	inactive	-9.6% (inactive)
CSC1=Nc2sc3c(c2C2=NCCN12)CC(C)(C)OC3	540	-10.5% (inactive)	-3.3% (inactive)	176	-0.539	0.758	-0.378	3.66% (inactive)	-0.508 (inactive)	-4.5e-05 (inactive)	0.00474 (inactive)	inactive	64.3% (active)
CC1(C)CC(=O)C(C=NCCN2CCN(C(=O)C34CC5CC(CC(C5)C3)C4)CC2)=C(O)C1	573	-4.4% (inactive)	-174% (inactive)	144	-0.458	0.612	-0.352	3.97% (inactive)	-0.493 (inactive)	-5.1e-05 (inactive)	0.00469 (inactive)	inactive	4.48% (inactive)
N#CCSc1nc2c(cc1C#N)CCCCCC2	603	-18.1% (inactive)	46.1% (inactive)	147	0.833	-0.157	-0.809	2.92% (inactive)	-0.354 (inactive)	-8.7e-06 (inactive)	0.0055 (inactive)	inactive	19.7% (inactive)
COC(=O)c1cc(Br)c(=O)n(Cc2ccc3c(c2)OCO3)c1	533	2.2% (inactive)	-141% (inactive)	135	0.138	0.394	1.32	-14% (inactive)	-0.501 (inactive)	-4.4e-05 (inactive)	0.00422 (inactive)	inactive	110% (active)
COc1ccc(OC(=O)c2cc3ccccc3o2)cc1	610	-1.1% (inactive)	77.3% (active)	142	-0.358	-0.13	-0.531	-9.66% (inactive)	-0.377 (inactive)	-3.8e-05 (inactive)	0.0058 (inactive)	inactive	-0.854% (inactive)
O=C(CN1C(=O)c2ccccc2C1=O)NCc1ccccn1	400	-5.8% (inactive)	-67.3% (inactive)	171	0.0865	-1.72	1.07	5.42% (inactive)	-0.417 (inactive)	-0.000121 (inactive)	0.00507 (inactive)	inactive	26% (inactive)
CCCCNC1=C(Br)C(=O)CC(C)(C)C1	372	-30.7% (inactive)	-34.3% (inactive)	101	-0.472	1.05	0.291	11.9% (inactive)	-0.52 (inactive)	-9.2e-05 (inactive)	0.00547 (inactive)	inactive	23.6% (inactive)
Cc1cc(C)n(C(=O)CSc2nc3ccccc3o2)n1	551	-6.6% (inactive)	-100% (inactive)	138	0.355	0.587	0.0282	19.8% (inactive)	-0.488 (inactive)	-4.3e-05 (inactive)	0.00455 (inactive)	inactive	25.1% (inactive)
